# Only some compounds are listed: those with a hit (about 1.6% of all), similar ones and a draw of the others.
# ATG4B inh – inhibitors of human ATG4B cysteine protease. AID 504462. Q9Y4P1. ATG4B cleavage of LC3-PLA2, NBD-HPC fluorescence, 1 h. hit rate 0.51% among 340,000. inhibition, % at 8.33 µM; in the data active = inhibition above about 40%
# PfG6PD inh – PfG6PD (Plasmodium falciparum) enzyme inhibition; inhibition, % at 20 µM; hit rate 0.78% among 350,000; PfGluPho enzyme, NADPH resazurin-diaphorase fluorescence; AID 504690;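 active = inhibition reaching at least a set limit at 20 µM in the primary screen, cut at about 59% in these data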;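 also: 0% = DMSO wells with substrate and 100% = DMSO wells lacking glucose-6-phosphate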
# HKDC1 inhibitor – HKDC1 (human) hexokinase inhibition | AID 493160 | inhibition, % at 20 µM | recombinant HKDC1, G6PDH/diaphorase resazurin coupled fluorescence | hit rate 0.16% among 340,000 | Q2TB90;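 active = inhibition above about 35% when tested at 20 µM, limit read from the data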;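 also: plate controls were DMSO wells with enzyme for no effect and DMSO wells lacking enzyme for full effect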
#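 Assay system: in-house recombinant HK5 (HKDC1) enzyme. Input: HKDC1 at 5 µg/mL. Medium: Tris pH 8.0 buffer with MgCl2, Tween-20, BSA, BME. Dosing: single 20 µM dose. Schedule: 90 min reaction incubation at room temperature, dark. Signal: resazurin-to-resorufin fluorescence via G6PDH and diaphorase coupling, 525/613 nm. Controls: DMSO-enzyme wells negative, buffer-substituted wells positive.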
# PKA-R2B activ – activates the human PKA-R2B holoenzyme complex | P22694+P31323 | PKA-R2B holoenzyme dissociation, Cy5-IP20 fluorescence polarization; R2B truncated from residue 108, S112A mutant; 0% DMSO only, 100% 113 µM cGMP | activation, % at 11.4 µM | hit rate 0.079% among 340,000 | AID 504700;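 active = activation above a cutoff set at the mean over all compounds plus 3 SD, cut at about 18% in these data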;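 also: higher means more holoenzyme dissociation and a rise in polarization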
# Target sequence (P31323 whole entry, looked up, other chains not shown, the tested form may be a part): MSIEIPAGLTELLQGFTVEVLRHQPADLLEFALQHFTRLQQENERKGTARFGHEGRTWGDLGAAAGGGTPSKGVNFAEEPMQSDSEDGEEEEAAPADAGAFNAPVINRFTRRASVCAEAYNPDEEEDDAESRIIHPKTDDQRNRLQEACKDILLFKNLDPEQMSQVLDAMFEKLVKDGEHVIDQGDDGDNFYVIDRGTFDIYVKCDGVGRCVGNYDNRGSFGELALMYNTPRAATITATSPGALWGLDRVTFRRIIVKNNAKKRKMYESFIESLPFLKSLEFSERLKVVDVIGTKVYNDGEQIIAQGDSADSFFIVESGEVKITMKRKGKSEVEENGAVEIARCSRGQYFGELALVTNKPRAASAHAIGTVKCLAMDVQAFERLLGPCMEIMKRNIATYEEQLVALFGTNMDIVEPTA
# PKA-R1A activ – activates the PKA-R1A holoenzyme complex | P00514+P68181 | PKA-R1A dissociation, Cy5-IP20 fluorescence polarization; scaled: DMSO 0%, 113 µM cGMP 100% | activation, % at 11.4 µM | hit rate 0.083% among 340,000;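 active = percent activation above the mean of all tested compounds plus 3 SD, cut at about 19% in these data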;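 also: higher means more PKAc released from R1A so a rise in polarization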
# T cell modulator – T cell immune modulation candidate; response (vesicle binding), % at 7 µM; AID 2052; 2C CD8+ T cell-vesicle binding, flow cytometry; hits give low values; hit rate 0.068% among 330,000;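 active = response, share of CD8 T cells binding vesicles, and their 90th percentile fluorescence all below set limits, cut at about 80% in these data, passing the limit was not always enough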;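 also: values below 100% mean blocked vesicle binding to the CD8+ T cells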
#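 Material: murine 2C transgenic CD8+ T lymphocytes / Also added: QL9-peptide-loaded Drosophila micro-vesicles bearing Ld, ICAM-1 and B7-1 / Schedule: binding step 1.5 h, 37 °C, antibody labelling 20 min, ice / Signal: flow cytometry, PE anti-B7-1 (FL2) versus Alexa647 anti-CD8 (FL8), PFA-fixed / Evaluation: percent CD8+ FL2 mean versus row control / Benchmarks: naked versus QL9-loaded vesicles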
# Numbers without * were called inactive; i = inactive; x = not tested or not shown; ! = not confirmed by another sample.
SMILES,ATG4B inh,PfG6PD inh,HKDC1 inhibitor,PKA-R2B activ,PKA-R1A activ,T cell modulator
c1ccc2oc(-c3nn4c(Cn5cnc6ccccc65)nnc4s3)cc2c1,-4,15,-1,-2,-5,404
O=C(Cc1ccccc1Cl)Nc1ccc(S(=O)(=O)Nc2nccs2)cc1,2,-5,-1,-9,-9,307
C/C(=N\NC(=O)c1ccc(Br)o1)c1cc2c(cc1NC(=O)CCC(=O)O)OCO2,6,-17,-2,-2,-5,0.0*
COc1ccc(CN2C=C3C(=O)C(C)(OC(=O)CCc4ccccc4)C(=O)C=C3C=C2c2ccc(C#N)cc2)cc1 (stereo not drawn),-7,52,30,-9,-13,238
CC(C)(C)c1nnc(NC(=O)c2ccc3c(c2)OCO3)s1,-1,105*,-6,0,-9,297
O=C(O)C1c2ccccc2Cc2ccccc21,x,-10,x,-5,-8,x
CCOC(=O)CSc1nc2c(sc(=S)n2-c2ccc(CC)cc2)c(=O)[nH]1,3,-46,4,-1,3,314
Cc1ncc([N+](=O)[O-])n1Cc1ccccc1,-3,-12,-7,-12,3,163
CCCOC(=O)c1ccc(NC(=O)Cc2cccs2)cc1,3,3,4,0,-5,258
Cc1ccc(CCC2C3=C(CCCC3=O)OC3=C2C(=O)CCC3)cc1,5,25,13,-1,-4,0.0*
COc1ccc(C2(CO)OC(CO)C(O)C2O)cc1 (stereo not drawn),2,-7,3,-8,-5,x
CC(C)CN(Cc1cc(=O)oc2cc3c(cc12)CCCC3)CC(C)C,-2,9,-1,-9,3,76*
COc1cc(C(=O)Nc2nnc(-c3sccc3C)s2)cc(OC)c1OC,-13,12,14,-3,8,80*
O=C(OCC(=O)N1CCN(C(=O)c2ccco2)CC1)c1cc(-c2ccco2)nc2ccccc12,2,46,37*,6,-5,474
O=C(COc1ccccc1F)NCC(c1ccco1)N1CCCC1 (stereo not drawn),-11,-9,12,0,-6,50*
CCOC(=O)/C=c1/s/c(=C/c2ccccc2OC)c(=O)n1CC(=O)N1CCOCC1,-14,11,-3,2,0,x
S=c1[nH]nc(-c2ccco2)n1-c1ccccc1Cl,-11,17,-4,-8,5,166
Cc1[nH]nc2c1C(c1cnn(C)c1)C(C#N)=C(N)O2 (stereo not drawn),6,-2,-6,3,0,59*
O=C(Nc1ccccc1)C(=O)Nc1ccc2c(c1)N(C(=O)C1CC1)CCC2,4,11,1,-7,-1,418
Oc1c(Br)cc(Br)cc1C=NCc1ccc(F)cc1,74*,7,14,7,-11,252
O=C(CSc1nccc(=O)[nH]1)N1CCN(c2ccccc2)CC1,0,0,-12,6,1,317
CCc1ccc(C(=O)/C=C2\Sc3ccccc3NC2=O)cc1,56*,-26,-31,-5,-4,475
COc1ccc(-n2nc3c(N4CCC(C(=O)NCc5ccccc5C)CC4)nnc(C)c3c2C)cc1,54*,19,14,8,2,636
CCN(CC(=O)Nc1c(F)cccc1F)C(=O)COc1ccc2c(c1)CCC2,4,-5,3,-12,12,197
O=C1CSC(=S)N1/N=C/c1ccc(O)c(O)c1O,6,79*,21,4,1,151
SMILES,ATG4B inh,PfG6PD inh,HKDC1 inhibitor,PKA-R2B activ,PKA-R1A activ,T cell modulator
CC1(C)CC1C(=O)Nc1ccc([N+](=O)[O-])cc1Br (stereo not drawn),-3,-9,-4,6,0,273
CCOc1ccccc1/C=C(\C#N)C(=O)NC1CC1,-1,0,-2,x,x,56
O=C(COC(=O)C1CCC1)NC(=O)c1ccccc1,5,13,-2,-6,-14,0.0*
O=[N+]([O-])c1ccc(/C=N/N=C/c2ccc([N+](=O)[O-])o2)o1,17,60*,27,-5,-5,x
O=C(CCCCC(=O)NN=Cc1ccc2c(c1)CCC2)NN=Cc1ccc2c(c1)CCC2,x,-14,x,6,16,x
COc1ccc(CCNC(=O)C(=O)NCC2OCCN2C(=O)c2ccc(Cl)cc2)cc1OC (stereo not drawn),-8,13,-4,2,4,208
Cc1cc(C)nc(NC(=O)c2ccc(COc3ccccc3Cl)cc2)c1,0,22,-7,-8,1,212
CN(C)S(=O)(=O)c1ccc(NC(=O)c2ccc([N+](=O)[O-])cc2)cc1,-5,10,-5,6,-4,0.0*
COc1ccc(-c2cc(-c3ccccc3)nc(SC(C)C(=O)O)c2C#N)cc1 (stereo not drawn),24,-10,0,2,13,211
C#CCOCCOCCOCCNc1nc(N2CCN(C(=O)CCCCCCCCCCNC(=O)[C@@H](CCSC)n3cc(CCO)nn3)CC2)nc(N2CCN(C(=O)CCCCCCCCCCNC(=O)[C@H]([C@@H](C)CC)n3cc(CCCCCN)nn3)CC2)n1,45*,49,-14,x,x,i
N[C@@H](Cc1cc(I)c(Oc2ccc(O)c(I)c2)c(I)c1)C(=O)O,84*!,-10,14,-10,-20,349
Oc1ccc(Cl)cc1C=NCCc1ccccc1,43*,-26,3,-1,-7,107
O=C(NC1CCCCC1)c1csnn1,2,-6,-4,-12,-2,x
CCOC(=O)[C@H]1[C@H]2COc3ccc(Br)cc3[C@H]2N2C(=O)CN(Cc3ccc(Cl)cc3)C(=O)[C@@]12C,x,0,1,-14,-11,x
CC(=O)c1sc(NCc2ccc(C)cc2)nc1C,-8,-16,-4,-2,-1,192
CC(C)CC1C(C#N)=C(N)Oc2n[nH]c(-c3ccccc3)c21 (stereo not drawn),23,7,5,0,0,44*
O=C(Nc1ccccc1)N1CCc2c([nH]c3ccccc23)C1C(F)(F)F (stereo not drawn),-11,2,4,0,-9,32*
O=C(/C=C/c1c(Cl)cccc1Cl)Nc1ccncc1,-15,20,5,2,-3,0.0*
O=C(/C=C/c1cccc(Cl)c1)NCCCN1CCOCC1,-3,9,-8,1,-3,0
Nc1c(C(=O)NCC2CCCO2)sc2nc3c(c(-c4ccco4)c12)CC/C3=C\c1ccco1 (stereo not drawn),49*,31,35,8,8,x
CCOC(=O)c1ccc(-n2c(=S)sc3c(=O)[nH]c(C)nc32)cc1,-3,66*,-12,-11,-6,923
Cc1c(Br)c(O)c(Br)c(O)c1/C=N/n1c(-c2ccccc2)n[nH]c1=S,69*,27,16,6,0,556
